Screens (PubChem)
Only some compounds are listed: those with a hit (about 4.1% of all), similar ones and a draw of the others.
Cl transport mod: KCC2 cotransporter modulators, thallium flux, primary screen, cell-based, HEK293 KCC2, FluoZin-2 fluorescence, MLSMR; Solute carrier family 12 member 5 (Homo sapiens), Q9H2X9; KCC2 cells, thallium flux FluoZin-2 fluorescence; B-score of Tl+ flux slope (higher = more flux/activation; lower = inhibition) at 10 µM; actives 2.2% (n = 190,000); AID 1456, 2008;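 active = thallium flux slope and its plate-corrected score both differing from the plate sample mean at a set confidence after two filtering rounds, in either direction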;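 also: slope of fluorescence scaled to starting intensity during 10 to 20 s after thallium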
KCNQ1 pot: potentiators or activators of KCNQ1 channel, primary screen, cell-based, thallium flux, high-throughput. B-score at 10 µM. Potassium voltage-gated channel subfamily KQT member 1 (Homo sapiens), P51787. actives 0.35% (n = 310,000). CHO-K1 KCNQ1, thallium flux FluxOR fluorescence; stronger effect = higher value;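 active = fluorescence ratio B-score, a plate-corrected score, at least three library SD, with initial intensity B-score within 5 SD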
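assay system = KCNQ1-transfected CHO-K1 cells | medium = assay buffer with matched DMSO | probe or stimulus = depolarizing K+/Tl+ stimulus, K2SO4 and Tl2SO4 each 12.5 mM in 5x stock | dosing = single dose | incubation = dye 90 min, compound 20 min, room temperature | detection = kinetic FluxOR fluorescence, 10 s baseline plus 110 s post-stimulus | evaluation = ratio B score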
hERG rescue: hERG rescue from dofetilide block, primary screen, cell-based, CHO-hERG, FluxOR thallium flux, dofetilide IC70; dofetilide IC70 present; activation (rescue from dofetilide block), less the hit threshold, % at 10 µM; actives 0.51% (n = 310,000); AID 1511, 2009;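 active = activation above the mean of controls blocked by dofetilide plus 5 SD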;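 also: thallium influx through hERG after potassium depolarization seen as dye fluorescence rise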
KCNK3 block: human KCNK3 channel inhibitors, primary screen, CHO cells, FluxOR thallium flux, B-score. actives 0.84% (n = 340,000). FluxOR fluorescence; stronger effect = lower value. B-score at 10 µM;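 active = B-score under library mean minus 4 SD, starting fluorescence ratio at most library mean plus 5 SD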;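 also: more negative B-score means stronger inhibition of thallium flux through KCNK3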
KCNQ1 block: inhibitors of human KCNQ1 channel, primary screen, cell-based, thallium flux, high-throughput; AID 2642, 2010; Potassium voltage-gated channel subfamily KQT member 1 (Homo sapiens), P51787; CHO-K1 KCNQ1, FluxOR thallium flux fluorescence; stronger effect = higher value; actives 1.3% (n = 310,000); B-score at 10 µM;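 active = compounds whose thallium flux B-score, printed positive for inhibition, exceeds three library SD while starting fluorescence stays within three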;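 also: channel opened by potassium depolarization with thallium stimulus after 20 min compound exposure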
KCNK9 inh: KCNK9 potassium channel inhibitors, primary screen, HEK293 cells, thallium flux. AID 488922, 2010. actives 1.2% (n = 310,000). B-score at 10 µM. FluxOR thallium flux fluorescence; stronger effect = lower value;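 active = ratio B-score over 3 SD below the library mean, with starting fluorescence within 5 SD of its mean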;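 also: negative B-score means less thallium flux so channel inhibition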
KCNK9 inh conf: KCNK9 potassium channel inhibitors, confirmation, HEK293 cells, thallium flux, duplicate. shares compounds with KCNK9 inh. FluxOR thallium flux fluorescence. inhibition, % at 10 µM. actives 43% (n = 4,900);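 active = thallium signal inhibited by more than 5 SD of the compound-free buffer control wells, on both duplicate plates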;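 also: 0% = assay buffer control wells without compound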
Kir2-1 spec: mouse Kir2.1 channel inhibition, confirmation, selectivity assay for KCNK9 modulator project, cell-based, HEK293, thallium flux. shares compounds with KCNK9 inh. Kir2.1 cells, FluxOR thallium flux fluorescence. inhibition, % at 10 µM. actives 4% (n = 4,900). AID 492993, 2010;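 active = thallium signal drop more than 5 SD beyond the mean of the no-compound control wells, seen in both duplicate plates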;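 also: signal is fluorescence rise after thallium addition divided by baseline fluorescence; plate controls were assay buffer only for no effect and full block by chlorpromazine control for full effect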
KCNK9 uninduced: thallium flux in non-induced HEK293 cells, confirmation, counter-screen for KCNK9 inhibitor project, cell-based, second counter screen, non-induced KCNK9-HEK293. inhibition, % at 10 µM. FluxOR thallium flux. shares compounds with KCNK9 inh. actives 40% (n = 4,900);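 active = thallium signal drop beyond 5 SD of the untreated control mean, on both duplicate plates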;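 also: plate controls were buffer only IC0 wells for no effect and SID17386958 at its maximal inhibitory level for full effect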
* hit, by the source's call.

Results for C[C@]12CCC3C(CC[C@H]4C[C@H](O)CC[C@]34C)C1C[C@H](O)[C@@H]2O (some centres not stated) ?
KCNK3 block: inactive

What do the screens show for `CC(C)(C)NC(=O)NC(=O)CN1CC=C(c2ccccc2)CC1`?
Cl transport mod: 0.329; KCNQ1 pot: inactive; hERG rescue: -9.1; KCNK3 block: inactive; KCNQ1 block: inactive; KCNK9 inh: inactive; KCNK9 inh conf: inactive; Kir2-1 spec: inactive; KCNK9 uninduced: inactive

What do the screens show for `O=C(c1cc(F)ccc1F)C1CCCN(Cc2ccc3nonc3c2)C1` (configuration not stated)?
Cl transport mod: -0.444; KCNQ1 pot: inactive; hERG rescue: -4.8; KCNK3 block: inactive; KCNQ1 block: inactive; KCNK9 inh: inactive; KCNK9 inh conf: inactive; Kir2-1 spec: inactive; KCNK9 uninduced: inactive

What do the screens show for `COc1ccc(CN2CCCC(C(=O)c3cccc(Cl)c3)C2)cc1` (configuration not stated)?
KCNQ1 pot: inactive; hERG rescue: -9.3; KCNK3 block: inactive; KCNQ1 block: inactive; KCNK9 inh: inactive; KCNK9 inh conf: inactive; Kir2-1 spec: 31.5%*; KCNK9 uninduced: inactive

What do the screens show for `COc1ccccc1CN1CCN(C(=O)COc2ccc3ccccc3c2)CC1`?
KCNQ1 pot: inactive; hERG rescue: -5.0; KCNK3 block: inactive; KCNQ1 block: inactive; KCNK9 inh: inactive; KCNK9 inh conf: inactive; Kir2-1 spec: 33.0%*; KCNK9 uninduced: inactive

Results for O=C(COc1ccccc1)c1cn(Cc2ccccc2)c2ccccc12 ?
Cl transport mod: -0.565; KCNQ1 pot: inactive; hERG rescue: -8.7; KCNK3 block: inactive; KCNQ1 block: inactive; KCNK9 inh: -10.1*; KCNK9 inh conf: 52.0%*; Kir2-1 spec: inactive; KCNK9 uninduced: 53.0%*

What do the screens show for `COc1ccc(C(=O)C2CCCN(Cc3ccon3)C2)c(OC)c1` (configuration not stated)?
Cl transport mod: 0.239; KCNQ1 pot: inactive; hERG rescue: -4.5; KCNK3 block: inactive; KCNQ1 block: inactive; KCNK9 inh: inactive

What do the screens show for `O=C(c1ccccc1)C(Cc1ccccc1)N1CCOCC1` (configuration not stated)?
KCNK3 block: inactive

What do the screens show for `CC(=O)OC1C=CC2[C@H]3Cc4ccc(O)c5c4[C@@]2(CCN3C)C1O5` (some centres not stated)?
KCNK3 block: inactive

Results for COP(=S)(OC)c1c(C)nn(CCC#N)c1NC(=O)c1ccc(Cl)cc1 ?
KCNQ1 pot: inactive; hERG rescue: -7.8; KCNK3 block: inactive; KCNQ1 block: inactive; KCNK9 inh: inactive

Results for CCCC1(CC(C)C)C(=O)NC(=S)NC1=O ?
KCNK3 block: inactive

Results for O=C(CN1CC=C(c2ccccc2)CC1)NC(=O)NC1CCCCC1 ?
Cl transport mod: 0.386; KCNQ1 pot: inactive; hERG rescue: -8.6; KCNK3 block: inactive; KCNQ1 block: inactive; KCNK9 inh: inactive; KCNK9 inh conf: inactive; Kir2-1 spec: inactive; KCNK9 uninduced: inactive
